Measurements reported in PMC6712212 (Drug Design, Development and Therapy, 2019).

System: NSCLC-H292 cells
Assay: Flow cytometry cell cycle analysis
Assay type: cell-based, human
Summary of the method: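 Cells were grown in six-well plates and treated 48 hrs, then harvested and centrifuged 5 mins. They were resuspended in precooled PBS, centrifuged again, and fixed in 70% ethanol overnight at 4°C. After a PBS rinse, cells were stained with propidium iodide. Red fluorescence of 1×10^5 cells was measured by flow cytometry with 488 nm excitation.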

O[C@@H](CS)[C@@H](O)CS [DTT]
Cell cycle effect (in words): cells were blocked in G0/G1phase
